Common to all, as to assay type: functional
Assay [1] has as its system Mythimna separata. The assay is described as follows: Insecticidal activity against Mythimna separata (Oriental armyworm) in wheat leaves assessed as mortality rate at 1 mg/mL at 25 degC measured after 35 days by leaf-dipping method relative to control. The conditions noted are these: 840 h. In outline: (§1)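 Leaf-dipping assay on pre-third-instar M. separata larvae. Compounds dissolved in acetone at 1 mg/mL; fresh wheat leaves dipped 3 s, then air-dried. Acetone-treated leaves served as control. 30 larvae per compound in groups of 10 per dish, with treated leaves replenished when consumed. After 48 h, larvae were switched to untreated fresh leaves. Corrected mortality = (T − C) × 100/(1 − C); three replicates.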

Assay [2] deals with Mythimna separata. Kind of assay: Insecticidal activity against Mythimna separata (Oriental armyworm) in wheat leaves assessed as mortality rate at 1 mg/mL at 25 degC measured after 25 days by leaf-dipping method relative to control. The conditions noted are these: 600 h. In outline: as §1
The subject of assay [3] is Mythimna separata. The assay is described as follows: Insecticidal activity against Mythimna separata (Oriental armyworm) in wheat leaves assessed as mortality rate at 1 mg/mL at 25 degC measured after 10 days by leaf-dipping method relative to control. As to conditions: 240 h. A digest of the protocol:
as §1

`C[C@@]12CCCC(COC(=O)c3ccncc3)=C1C(=O)O[C@H]2c1ccoc1`: the results for the mortality at 1000 µg/mL in the assay with Mythimna separata [1], in the assay on Mythimna separata [2] and in the assay with Mythimna separata [3] were 59.3%, 48.1% and 24.1%, respectively.
Regarding `CC1=C2C(=O)O[C@@H](c3ccoc3)[C@]2(C)CC[C@H]1OC(=O)c1ccc(Br)cc1`, the mortality at 1000 µg/mL in the assay on Mythimna separata [1] is 37%; with Mythimna separata [2] it was 25.9%; with Mythimna separata [3], 24.1%.
In the same order, the values of `CC1=C2C(=O)O[C@@H](c3ccoc3)[C@]2(C)CC[C@H]1OC(=O)COc1cccc2cccnc12` are 51.9%, 37% and 13.8%.
For the compound `CC1=C2C(=O)O[C@@H](c3ccoc3)[C@]2(C)CC[C@H]1OC(=O)c1ccco1`, the results for the mortality at 1000 µg/mL in the assay with Mythimna separata [1], in the assay with Mythimna separata [2] and with Mythimna separata [3] were 51.9%, 40.7% and 31%, respectively.
Take `CC(=O)O[C@@H]1C[C@H](O)[C@@]23CO[C@@H](O)[C@]1(C)[C@@H]2C[C@@H](O)[C@]1(C)[C@@H]3C(=O)[C@H](OC(C)=O)[C@@]2(C)[C@H](c3ccoc3)C[C@H]3O[C@]321` [TOOSENDANIN]: the figures for the mortality at 1000 µg/mL in the assay with Mythimna separata [1], in the assay with Mythimna separata [2] and in the assay with Mythimna separata [3] were 48.1%, 33.3% and 27.6%, respectively.
In the same order, the values of `C[C@@]12CCCC(COC(=O)c3ccccc3)=C1C(=O)O[C@H]2c1ccoc1` are 29.6%, 29.6% and 17.2%.
For `CC1=C2C(=O)O[C@@H](c3ccoc3)[C@]2(C)CC[C@H]1OC(=O)Cc1ccccc1`, the mortality at 1000 µg/mL worked out at 44.4% in the assay with Mythimna separata [1], 37% in the assay on Mythimna separata [2] and 31% with Mythimna separata [3].
The corresponding values for `CC1=C2C(=O)O[C@@H](c3ccoc3)[C@]2(C)CC[C@H]1OC(=O)c1ccc([N+](=O)[O-])cc1` are 51.9%, 40.7% and 27.6%.
As for `Cc1ccc(C(=O)OCC2=C3C(=O)O[C@@H](c4ccoc4)[C@]3(C)CCC2)cc1`, the mortality at 1000 µg/mL is 29.6% in the assay on Mythimna separata [1], 29.6% with Mythimna separata [2] and 17.2% with Mythimna separata [3].
For `CC1=C2C(=O)O[C@@H](c3ccoc3)[C@]2(C)CC[C@H]1OC(=O)c1cccc([N+](=O)[O-])c1`, the mortality at 1000 µg/mL with Mythimna separata [1] stood at 48.1%; in the assay with Mythimna separata [2] it was 40.7%; with Mythimna separata [3], 10.3%.
For `C[C@@]12CCCC(COC(=O)c3ccc(F)cc3)=C1C(=O)O[C@H]2c1ccoc1`, the mortality at 1000 µg/mL amounted to 51.9% in the assay with Mythimna separata [1], 40.7% in the assay on Mythimna separata [2] and 10.3% in the assay with Mythimna separata [3].
In the same order, the values of `C[C@@]12CCCC(COC(=O)c3ccc(Br)cc3)=C1C(=O)O[C@H]2c1ccoc1` are 33.3%, 29.6% and 24.1%.
`CCCCCCCC(=O)OCC1=C2C(=O)O[C@@H](c3ccoc3)[C@]2(C)CCC1`: the mortality at 1000 µg/mL in the assay with Mythimna separata [1] was determined as 33.3%; with Mythimna separata [2], 25.9%; in the assay with Mythimna separata [3], 6.9%.
The corresponding values for `CC1=C2C(=O)O[C@@H](c3ccoc3)[C@]2(C)CCC1` [FRAXINELLONE] are 44.4%, 33.3% and 20.7%.
In the same order, the values of `CC1=C2C(=O)O[C@@H](c3ccoc3)[C@]2(C)CC[C@H]1OC(=O)c1cccc(F)c1` are 44.4%, 29.6% and 24.1%.
Regarding `COc1cccc2ccc(C(=O)O[C@@H]3CC[C@]4(C)C(=C3C)C(=O)O[C@H]4c3ccoc3)nc12`, the mortality at 1000 µg/mL in the assay on Mythimna separata [1] amounted to 63%; with Mythimna separata [2], 48.1%; in the assay on Mythimna separata [3], 20.7%.
Take `CC1=C2C(=O)O[C@@H](c3ccoc3)[C@]2(C)CC[C@H]1OC(=O)c1ccc(C#N)cc1`: the mortality at 1000 µg/mL in the assay with Mythimna separata [1] came out at 55.6%; with Mythimna separata [2], 48.1%; with Mythimna separata [3] it was 20.7%.
In the same order, the values of `C[C@@]12CCCC(COC(=O)c3ccc(Cl)cc3)=C1C(=O)O[C@H]2c1ccoc1` are 40.7%, 25.9% and 6.9%.
The corresponding values for `CC1=C2C(=O)O[C@@H](c3ccoc3)[C@]2(C)CC[C@H]1OC(=O)Cc1cccc2ccccc12` are 51.9%, 29.6% and 10.3%.
In the same order, the values of `CC1=C2C(=O)O[C@@H](c3ccoc3)[C@]2(C)CC[C@H]1OC(=O)c1cccnc1` are 55.6%, 40.7% and 20.7%.
On to `CC1=C2C(=O)O[C@@H](c3ccoc3)[C@]2(C)CC[C@H]1OC(=O)c1ccc(C)cc1`, for which the figures for the mortality at 1000 µg/mL in the assay on Mythimna separata [1], in the assay on Mythimna separata [2] and with Mythimna separata [3] were 40.7%, 40.7% and 24.1%, respectively.
`CC1=C2C(=O)O[C@@H](c3ccoc3)[C@]2(C)CC[C@H]1OC(=O)c1ccncc1`: the figures for the mortality at 1000 µg/mL in the assay with Mythimna separata [1], in the assay on Mythimna separata [2] and in the assay on Mythimna separata [3] were 66.7%, 48.1% and 24.1%, respectively.
As to `C[C@@]12CCCC(COC(=O)Cc3cccc4ccccc34)=C1C(=O)O[C@H]2c1ccoc1`, the mortality at 1000 µg/mL came to 48.1% in the assay on Mythimna separata [1], 33.3% in the assay with Mythimna separata [2] and 20.7% in the assay on Mythimna separata [3].
Turning to `C[C@@]12CCCC(COC(=O)c3ccc([N+](=O)[O-])cc3)=C1C(=O)O[C@H]2c1ccoc1`, the mortality at 1000 µg/mL in the assay on Mythimna separata [1] turned out to be 40.7%; in the assay on Mythimna separata [2], 33.3%; in the assay on Mythimna separata [3] it was 13.8%.
Consider `C[C@@]12CCCC(COC(=O)c3ccc(C#N)cc3)=C1C(=O)O[C@H]2c1ccoc1`, for which the mortality at 1000 µg/mL with Mythimna separata [1] is 44.4%; in the assay with Mythimna separata [2], 25.9%; in the assay on Mythimna separata [3], 6.9%.
The corresponding values for `C[C@@]12CCCC(COC(=O)Cc3ccccc3)=C1C(=O)O[C@H]2c1ccoc1` are 44.4%, 33.3% and 27.6%.
The corresponding values for `C[C@@]12CCCC(COC(=O)c3cccc([N+](=O)[O-])c3)=C1C(=O)O[C@H]2c1ccoc1` are 44.4%, 29.6% and 24.1%.
In the same order, the values of `CC1=C2C(=O)O[C@@H](c3ccoc3)[C@]2(C)CC[C@H]1OC(=O)c1ccccc1` are 44.4%, 44.4% and 41.4%.
Take `CC1=C2C(=O)O[C@@H](c3ccoc3)[C@]2(C)CC[C@H]1OC(=O)c1cccc(Br)c1`: the mortality at 1000 µg/mL in the assay with Mythimna separata [1] turned out to be 44.4%; with Mythimna separata [2], 40.7%; in the assay on Mythimna separata [3], 20.7%.
Consider `CC1=C2C(=O)O[C@@H](c3ccoc3)[C@]2(C)CC[C@H]1OC(=O)c1ccc(Cl)cc1`, for which the results for the mortality at 1000 µg/mL in the assay on Mythimna separata [1], with Mythimna separata [2] and in the assay on Mythimna separata [3] were 40.7%, 33.3% and 20.7%, respectively.
In the same order, the values of `CCCCCCCC(=O)O[C@@H]1CC[C@]2(C)C(=C1C)C(=O)O[C@H]2c1ccoc1` are 48.1%, 33.3% and 10.3%.
Turning to `C[C@@]12CCCC(COC(=O)c3cccnc3)=C1C(=O)O[C@H]2c1ccoc1`, the values for the mortality at 1000 µg/mL with Mythimna separata [1], in the assay on Mythimna separata [2] and with Mythimna separata [3] were 51.9%, 44.4% and 27.6%, respectively.
As for `C[C@@]12CCCC(COC(=O)c3cccc(F)c3)=C1C(=O)O[C@H]2c1ccoc1`, the results for the mortality at 1000 µg/mL with Mythimna separata [1], in the assay with Mythimna separata [2] and in the assay on Mythimna separata [3] were 55.6%, 51.9% and 24.1%, respectively.
`CC1=C2C(=O)O[C@@H](c3ccoc3)[C@]2(C)CC[C@H]1OC(=O)c1ccc(F)cc1`: the mortality at 1000 µg/mL in the assay on Mythimna separata [1] is 63%; in the assay on Mythimna separata [2], 51.9%; in the assay on Mythimna separata [3], 24.1%.
For the compound `C[C@@]12CCCC(COC(=O)c3cccc(Br)c3)=C1C(=O)O[C@H]2c1ccoc1`, the mortality at 1000 µg/mL in the assay on Mythimna separata [1] came to 33.3%; with Mythimna separata [2] it was 25.9%; in the assay on Mythimna separata [3], 13.8%.
The corresponding values for `C[C@@]12CCCC(CO)=C1C(=O)O[C@H]2c1ccoc1` are 40.7%, 29.6% and 10.3%.
As for `CC1=C2C(=O)O[C@@H](c3ccoc3)[C@]2(C)CC[C@H]1O` [4ALPHA-HYDROXYFRAXINELLONE], the results for the mortality at 1000 µg/mL in the assay on Mythimna separata [1], in the assay on Mythimna separata [2] and with Mythimna separata [3] were 48.1%, 37% and 20.7%, respectively.
For `CCCCCCCCCCC(=O)O[C@@H]1CC[C@]2(C)C(=C1C)C(=O)O[C@H]2c1ccoc1`, the results for the mortality at 1000 µg/mL in the assay with Mythimna separata [1], in the assay with Mythimna separata [2] and in the assay with Mythimna separata [3] were 48.1%, 40.7% and 20.7%, respectively.

The values above are taken from ChEMBL document CHEMBL3046413, “Synthesis and insecticidal activity of some novel fraxinellone-based esters” (2012).
